# This is a sample that favours compounds with a hit; in the whole collection about 9.2% have one here.
# HUVEC prolif 384: blocks proliferation of human endothelial cells | HUVEC proliferation, CellTiter-Glo luminescence, 72 h; active compounds read low | viability, % at 10 µM (by protocol) | actives 1.1% (n = 86,000);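 active = viability at or below 30%; inactive = viability above 30%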;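 note: 100% = median luminescence of DMSO-only cell control wells on each plate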
# ERa coact inh: blocks coactivator binding to human estrogen receptor alpha. P03372. TR-FRET ER-alpha LBD / SRC-1 peptide, estradiol-bound. actives 1.7% (n = 86,000). inhibition, % at 25.6 µM; in the data active = inhibition above about 50%;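 note: 0% = receptor plus peptide control and 100% = peptide only without receptor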
# Target sequence (P03372 whole entry, looked up, the tested form may be a part): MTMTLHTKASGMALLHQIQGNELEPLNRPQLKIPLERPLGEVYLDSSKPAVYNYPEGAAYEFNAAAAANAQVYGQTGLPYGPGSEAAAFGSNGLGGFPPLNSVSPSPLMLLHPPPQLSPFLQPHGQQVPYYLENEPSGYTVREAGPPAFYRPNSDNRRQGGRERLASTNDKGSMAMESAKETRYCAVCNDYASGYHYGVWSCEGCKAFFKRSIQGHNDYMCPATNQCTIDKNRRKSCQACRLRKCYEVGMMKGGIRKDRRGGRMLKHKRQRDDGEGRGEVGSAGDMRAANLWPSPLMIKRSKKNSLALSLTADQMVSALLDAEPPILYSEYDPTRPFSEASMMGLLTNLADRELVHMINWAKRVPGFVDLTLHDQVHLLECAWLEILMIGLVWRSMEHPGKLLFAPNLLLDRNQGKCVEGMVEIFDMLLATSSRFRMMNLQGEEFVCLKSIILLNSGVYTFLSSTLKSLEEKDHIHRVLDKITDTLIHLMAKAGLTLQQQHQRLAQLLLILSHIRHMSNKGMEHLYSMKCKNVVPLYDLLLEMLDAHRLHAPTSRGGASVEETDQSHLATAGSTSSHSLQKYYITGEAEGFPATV
# Fibroblast inh: blocks proliferation of human lung fibroblasts. LL 47 human lung fibroblast viability, ATP luminescence; active compounds read low. viability, % at 10 µM. actives 1.1% (n = 85,000);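 active = viability at or below 50% in the single dose screen; inactive = viability above 50%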;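 note: compound exposure lasted 72 h before the ATP readout; 100% = median luminescence of untreated cell-only wells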
#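 Test system: LL 47 human lung fibroblasts / Quantity: 1,150 cells in each well / Medium: IMEM growth medium with 15% fetal bovine serum / Incubation: 72 h compound exposure at 37 °C after overnight plating / Detection: CellTiter-Glo luminescence measuring cellular ATP / Read-out: % viability versus median cells-only luminescence / Benchmarks: cell-only wells, no compound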
# ERa coact pot: ER-alpha (human) coactivator binding potentiation; P03372; TR-FRET ERalpha-LBD/SRC-Cy5 coactivator binding, 2 h; 100 = basal binding, no effect; coactivator binding (% of control), % at 25.6 µM; actives 1.3% (n = 86,000); AID 639; in the data active = activity above about 200%;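 note: binding measured in presence of low estradiol as agonist stimulus; 0% = peptide alone without receptor and 100% = receptor with peptide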
# H69AR growth 86K: growth inhibitors of human H69AR lung tumor cells | H69AR lung tumor viability, ATP luminescence, 72 h; active compounds read low | viability, % at 10 µM | actives 6% (n = 85,000) | AID 598;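 active = viability at or below 40%; inactive = viability above 40%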;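 note: multidrug resistant small cell line overexpressing MRP-1 efflux transporter; 100% = mean luminescence of untreated control wells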
# ERb coact inh: ER-beta (human) coactivator binding inhibition | Q92731 | TR-FRET ER-beta LBD / SRC1-Cy5 peptide binding; receptor agonist-loaded with 1 µM estradiol | inhibition, % at 25.6 µM | actives 1.3% (n = 86,000);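 active = compounds whose percent inhibition of the receptor-coactivator binding signal exceeds about 50% in the single-dose screen, limit read from the data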;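 note: 0% = receptor plus peptide wells without compound and 100% = peptide-only wells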
# The depositor's hits bear a star; . = no result given; [ ] = dose if it differs, or a comment.
SMILES,HUVEC prolif 384,ERa coact inh,Fibroblast inh,ERa coact pot,H69AR growth 86K,ERb coact inh
CC1(C)CC(=O)C2=C(C1)OC1=C(C(=O)CC(C)(C)C1)C2c1ccc(O)cc1O,25*,3,17*,64,2.2*,13
Cc1ccc(N(Cc2ccc(C(=O)NC3CCCCC3)cc2)S(C)(=O)=O)cc1C,62,-7,91,112,19*,0
COc1cccc(C(=O)CSc2nnc(CNS(=O)(=O)c3ccc(C)cc3)n2C)c1,98,5,105,112,.,-1
CCc1nnc(NC(=O)CSc2nccn2-c2cccc(C)c2C)s1,82,-3,91,109,18*,-3
Cc1ccc(OCC(=O)Nc2ccc3c(c2)nc2n3CCOC2)cc1,91,4,105,166,90,-4
Cc1ccc(Nc2nc(N)nc(CN3CCN(Cc4ccc5c(c4)OCO5)CC3)n2)cc1Cl,66,-3,85,100,14*,-8
COc1cc(C2=NOC(C(=O)NCc3ccco3)C2)cc(OC)c1OC (configuration not stated),59,-10,62,107,25*,-8
CN1CC(=O)NC1=NC(=O)c1ccc(Cl)c(S(=O)(=O)N2CCCCCC2)c1,89,18,84,90,12*,3
CC1c2[nH]c3ccccc3c2CCN1C(=O)Nc1ccccc1 (configuration not stated),82,-11,99,111,25*,0
O=C(CC(=O)c1cc(Cl)ccc1O)c1ccccc1,35,1,40*,100,11*,3
CCn1c(=O)cc(SCC(=O)NCC2CCCO2)c2ccccc21 (configuration not stated),89,-2,97,77,97,-8
COc1cccc(CN(C)C(=O)c2ccc3nccnc3c2)c1,89,33,99,51,91,18
Cc1ccccc1C(=O)Nc1ccc(Br)cn1,67,-5,92,204*,51,-2
N#CC1=C(N)OC2=C(CCC/C2=C/c2ccoc2)C1c1ccoc1 (configuration not stated),96,74*,104,36,84,73*[fluorescence artefact?]
O=C(c1ccc(N2C(=O)C3CC=C(Cl)CC3C2=O)cc1)N1CCCCC1 (configuration not stated),96,5,99,119,87,-8
CC1=C(C(=O)OCc2ccc3c(c2)OCO3)C(c2ccc(Cl)cc2)NC(=O)N1 (configuration not stated),27*,4,53,88,29*,9
Cc1ccc(CNC(=O)c2ccc(CN3CCOCC3)cc2)cc1,99,-6,104,123,88,-9
Cc1[nH]n(-c2ccc([N+](=O)[O-])cc2)c(=O)c1N=Nc1nc2ccccc2s1,41,1,.,96,35*,4
CCc1ccc(CCC(=O)Nc2sc3c(c2C#N)CCCC3)o1,34,14,58,109,33*,21
CC(=O)Nc1ccc(S(=O)(=O)N2CCN(C(=O)c3cccnc3)CC2)cc1,98,4,102,88,103,-3
Cc1cccc(-n2nc3c(c2NC(=O)c2ccc(Br)o2)CSC3)c1,93,1,100,211*,94,0
COC(=O)c1cc2ccsc2n1CC(=O)Nc1ccc(N(C)C)cc1,108,55*,102,32,99,28
Cc1noc(C)c1CSc1nc2ccccc2c(=O)n1-c1ccc(F)cc1F,51,-1,61,100,23*,5
CN1CCN(C(c2cccnc2)c2ccc3cccnc3c2O)CC1 (configuration not stated),87,78*[fluorescence artefact?],86,83,16*,60*[fluorescence artefact?]
C/C(=N\NC(=O)c1[nH]c2c([N+](=O)[O-])cc(C)cc2c1-c1ccccc1)c1cccnc1,85,26,100,64,46,16
COCCCn1c(N)c(-c2nc3ccccc3n2C)c2nc3ccccc3nc21,69,-5,91,85,62,-9
O=c1c2ccccc2sc2nc(C3CCCCC3)n(Cc3ccco3)c(=O)c12,85,46,93,222*,78,38
O=C(CN(Cc1ccccc1Cl)C(=O)c1ccc(CN2CCOCC2)o1)NCC1CCCO1 (configuration not stated),105,-7,103,109,91,-17

# Assay outcomes as filed in PubChem BioAssay.
